Experiments:
[1] = Antileukemic activity against Murine P388 lymphocytic leukemia, body weight difference of the test animals compared to control group C animals at a dose of 25 mg/kg; format: functional, Mus musculus
Summary of the method: (§1)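 CD2F1 mice implanted intraperitoneally with ascitic fluid carrying ca. 1×10^6 P388 cells, under the NCI protocol. Dosing was intraperitoneal, starting 24 h after inoculation, then every 24 h for five doses in total. The body weight difference of treated mice is taken against untreated controls. Toxicity day survivors are the mice alive at day five out of those tested.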

[2] = system: P388; test: Log cell population relative to cell population at the beginning of treatment compared to control group C at a dose of 12.5 mg/kg; format: functional, Mus musculus
[3] = system: P388; test: Log cell population relative to cell population at the beginning of treatment compared to control group B at a dose of 50 mg/kg; format: functional, Mus musculus
[4] = Antileukemic activity against Murine P388 lymphocytic leukemia, body weight difference of the test animals compared to control group B animals at a dose of 6.25 mg/kg; format: functional, Mus musculus; summary of the method: as §1
[5] = Percent increase in life span of test animals compared to untreated tumor-bearing control group C animals at a dose of 6.25 mg/kg; format: functional; conditions: Mus musculus
[6] = Toxicity day survivors expressed as number of animals that survived to day five/ number of test animals under control group B at a dose of 100 mg/kg; 6 survived out of 6; format: functional, Mus musculus
[7] = Toxicity day survivors expressed as number of animals that survived to day five/ number of test animals under control group A at a dose of 25 mg/kg; 6 survived out of 6; format: functional, Mus musculus
[8] = Percent increase in life span of test animals compared to untreated tumor-bearing control group B animals at a dose of 12.5 mg/kg; format: functional; conditions: Mus musculus
[9] = Percent increase in life span of test animals compared to untreated tumor-bearing control group A animals at a dose of 100 mg/kg; format: functional; conditions: Mus musculus
[10] = Percent increase in life span of test animals compared to untreated tumor-bearing control group C animals at a dose of 50 mg/kg; format: functional; conditions: Mus musculus
[11] = Percent increase in life span of test animals compared to untreated tumor-bearing control group C animals at a dose of 12.5 mg/kg; format: functional; conditions: Mus musculus
[12] = Percent increase in life span of test animals compared to untreated tumor-bearing control group C animals at a dose of 25 mg/kg; format: functional; conditions: Mus musculus
[13] = system: P388; test: Log cell population relative to cell population at the beginning of treatment compared to control group A at a dose of 25 mg/kg; format: functional, Mus musculus
[14] = Percent increase in life span of test animals compared to untreated tumor-bearing control group A animals at a dose of 12.5 mg/kg; format: functional; conditions: Mus musculus
[15] = Percent increase in life span of test animals compared to untreated tumor-bearing control group C animals at a dose of 100 mg/kg; format: functional; conditions: Mus musculus
[16] = Antileukemic activity against Murine P388 lymphocytic leukemia, body weight difference of the test animals compared to control group A animals at a dose of 12.5 mg/kg; format: functional, Mus musculus; summary of the method: as §1
[17] = system: P388; test: Log cell population relative to cell population at the beginning of treatment compared to control group A at a dose of 12.5 mg/kg; format: functional, Mus musculus

`CC(C)NC(=O)OCc1c(COC(=O)NC(C)C)c(-c2ccc(Cl)c(Cl)c2)n2c1CCC2` gave a BWD [1] of -1.4, a KE [2] of -0.07 and a KE [3] of 5.71. For the same compound, the BWD [4] was -0.5, the ILS at 6.25 mg/kg [5] was 26% and the TDS [6] was 6. For the same compound, the TDS [7] was 6, the ILS at 12.5 mg/kg [8] was 45% and the ILS at 100 mg/kg [9] was 48%. The ILS at 50 mg/kg [10] was 96%, the ILS at 12.5 mg/kg [11] was 32% and the ILS at 25 mg/kg [12] was 55%. For the same compound, the KE [13] was 2.81, the ILS at 12.5 mg/kg [14] was 56% and the ILS at 100 mg/kg [15] was 123%. The BWD [16] was -0.6 and the KE [17] was 1.4.

Reference: ChEMBL document CHEMBL1123648, “Synthesis, chemical reactivity, and antileukemic activity of 5-substituted 6,7-bis(hydroxymethyl)pyrrolo[1,2-c]thiazole biscarbamates and the corresponding sulfoxides and sulfones” (1987)
